These results are taken from ChEMBL document CHEMBL1221324, “Synthesis and characterization of mitoQ and idebenone analogues as mediators of oxygen consumption in mitochondria” (2010).

The structures appear in SMILES notation. Activity calls are given as the source filed them. The rule behind the calls is not given here.

The test system of assay [1] is CCRF-CEM. The assay can be described thus: Cytoprotective activity against diethyl maleate-induced cell death in human CEM cells assessed as cell viability at 2.5 uM treated 18 hrs before diethyl maleate challenge measured after 4 hrs by trypan blue assay. The class given is functional. The conditions noted are these: read-out: Activity. A digest of the protocol: (§1)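 CEM leukemia cells grown in RPMI 1640 with 10% FBS and 1% penicillin-streptomycin; 5 × 10⁵ cells/well pretreated with compound for 18 h, then exposed to 5 mM diethyl maleate at 37 °C, 5% CO2 for 4 h. Viability by 0.4% trypan blue exclusion, as percent of control cells given neither DEM nor compound; mean ± SD, n=3.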

For assay [2], the system named is CCRF-CEM. The assay can be described thus: Cytoprotective activity against diethyl maleate-induced cell death in human CEM cells assessed as cell viability at 0.5 uM treated 18 hrs before diethyl maleate challenge measured after 4 hrs by trypan blue assay. The class given is functional. As to conditions: read-out: Activity. The method, boiled down: as §1
Assay [3] has as its system CCRF-CEM. The assay can be described thus: Cytoprotective activity against diethyl maleate-induced cell death in human CEM cells assessed as cell viability at 0.1 uM treated 18 hrs before diethyl maleate challenge measured after 4 hrs by trypan blue assay. The class given is functional. As to conditions: read-out: Activity. A digest of the protocol:
as §1

For assay [4], the system named is C2C12. The assay is described as follows: Inhibition of rotenone-induced blockade of mitochondrial complex 1 in mouse C2C12 cells assessed as increase of oxygen consumption at 10 uM after 2 hrs by fluorescence assay in presence of FCCP. The class given is cell-based. The method, boiled down:
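C2C12 cells grown in DMEM with 10% FBS and 2 mM glutamine were trypsinized, resuspended in phenol red-free medium and pretreated with 25 nM rotenone. They were plated at 200,000 cells/well on an oxygen biosensor plate and given 10 μM compound with 5 μM FCCP. Fluorescence (ex 485/em 620 nm) was followed for 2 h. Rate is M/T, slope at 50% maximum over time to 50% maximum, in triplicate.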

Take `COC1=C(OC)C(=O)C(CCCCCCCCCCO)=C(C)C1=O` [IDEBENONE]: the viability at 2.5 µM in assay [1] turned out to be 86.2%. Also, in assay [2], the viability at 0.5 µM amounted to 35.8%. In assay [3], the viability at 0.1 µM worked out at 24.6%.

For `COC1=C(C)C(=O)C(C)=C(CCCCCCCCCCO)C1=O`, in assay [1], the viability at 2.5 µM was found to be 77.1%. The viability at 0.5 µM in assay [2] came out at 21.2%. Further, the viability at 0.1 µM in assay [3] came to 8.27%.

Consider `COC1=C(OC)C(=O)C(CCCCC[P+](c2ccccc2)(c2ccccc2)c2ccccc2)=C(C)C1=O`, for which the “Rescue of oxygen consumption (active/not active)” value (“Rescue … (active/not active)” for short) in assay [4] was “inactive”.

Take `COC1=C(C)C(=O)C(CCCCCCCCCCO)=C(C)C1=O`: the viability at 2.5 µM in assay [1] came out at 82.3%. Further, the viability at 0.5 µM in assay [2] was 74.7%. Moreover, the viability at 0.1 µM in assay [3] was 22.9%.

On to `CC1=C(C)C(=O)C(CCCCCCCCCCO)=C(C)C1=O`, for which, in assay [1], the viability at 2.5 µM is 96.3%. Besides, the viability at 0.5 µM in assay [2] was determined as 77.3%. Moreover, the viability at 0.1 µM in assay [3] turned out to be 34.8%.

On to `COC1=C(OC)C(=O)C(CCCCCCCCCCCCCCC[P+](c2ccccc2)(c2ccccc2)c2ccccc2)=C(C)C1=O`, for which the “Rescue … (active/not active)” value in assay [4] was “inactive”.

As to `COC1=C(OC)C(=O)C(CCCCCCCCCC[P+](c2ccccc2)(c2ccccc2)c2ccccc2)=C(C)C1=O`, in assay [4], the “Rescue … (active/not active)” value was “inactive”.

For the molecule `COC1=C(OC)C(=O)C(CCC[P+](c2ccccc2)(c2ccccc2)c2ccccc2)=C(C)C1=O`, the “Rescue … (active/not active)” value in assay [4] is “Active”.
